Publication PMC7941214 (Journal of medicinal chemistry, 2019)
Values joined by “and” are separate entries in the source; they are usually repeats but may differ in a detail not shown here. Equal entries are not always repeated.

Key:
E. cloacae NCTC 13405 = test: Broth microdilution MIC/MBC, E. cloacae; type: cell-based, Enterobacter cloacae; details: for MIC E. cloacae NCTC 13405: value before the parentheses, two values = two repeats; for MBC E. cloacae NCTC 13405: value in parentheses
In short: (§1)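 CLSI broth microdilution in cation-adjusted Mueller–Hinton broth. Log-phase cultures were diluted to 7.5 × 10^5 CFU/mL, then mixed 1:1 with 2-fold serial dilutions of gold complexes from DMSO or water stocks, in triplicate, and held 37 °C, 18 h, static. MIC: lowest concentration giving >90% inhibition by OD600 against medium-only and bacteria-only wells. […] E. coli ATCC 25922 quality control was checked each run with ciprofloxacin and […].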

P. aeruginosa NCTC 13437 = test: Broth microdilution MIC/MBC, P. aeruginosa; type: cell-based, Pseudomonas aeruginosa; details: for MIC P. aeruginosa NCTC 13437: value before the parentheses, two values = two repeats; for MBC P. aeruginosa NCTC 13437: value in parentheses
In short: as §1

S. aureus JE2 (USA300) = test: Broth microdilution MIC/MBC, S. aureus; type: cell-based, Staphylococcus aureus; details: for MIC S. aureus JE2 (USA300): value before the parentheses, two values = two repeats; for MBC S. aureus JE2 (USA300): value in parentheses
In short: as §1

E. faecium ATCC 700221 = test: Broth microdilution MIC/MBC, E. faecium; type: cell-based, Enterococcus faecium; details: for MIC E. faecium ATCC 700221: value before the parentheses, two values = two repeats; for MBC E. faecium ATCC 700221: value in parentheses
In short: as §1

A. baumannii NCTC 13420 = test: Broth microdilution MIC/MBC, A. baumannii; type: cell-based, Acinetobacter baumannii; details: for MBC A. baumannii NCTC 13420: value in parentheses; for MIC A. baumannii NCTC 13420: value before the parentheses, two values = two repeats
Log P determination = details: n-octanol/water, Au by FAAS
[1] = test system: K. pneumoniae ATCC 700603; test: Broth microdilution MIC/MBC, K. pneumoniae; type: cell-based, Klebsiella pneumoniae; details: for MIC K. pneumoniae ATCC 700603: value before the parentheses, two values = two repeats; for MBC K. pneumoniae ATCC 700603: value in parentheses
In short: as §1

E. coli ATCC 25922 = test: Broth microdilution MIC/MBC, E. coli; type: cell-based, Escherichia coli; details: for MIC E. coli ATCC 25922: value before the parentheses, two values = two repeats; for MBC E. coli ATCC 25922: value in parentheses
In short: as §1

Structure (SMILES) | MIC E. cloacae NCTC 13405 (E. cloacae NCTC 13405) [µM] | MIC P. aeruginosa NCTC 13437 (P. aeruginosa NCTC 13437) [µM] | MIC S. aureus JE2 (USA300) (S. aureus JE2 (USA300)) | MBC S. aureus JE2 (USA300) (S. aureus JE2 (USA300)) [µM] | MIC E. faecium ATCC 700221 (E. faecium ATCC 700221) | MBC E. faecium ATCC 700221 (E. faecium ATCC 700221) [µM] | MBC A. baumannii NCTC 13420 (A. baumannii NCTC 13420) [µM] | log P (Log P determination) | MIC K. pneumoniae ATCC 700603 [1] | MIC E. coli ATCC 25922 (E. coli ATCC 25922) [µM] | MBC E. cloacae NCTC 13405 (E. cloacae NCTC 13405) [µM] | MBC P. aeruginosa NCTC 13437 (P. aeruginosa NCTC 13437) [µM] | MIC A. baumannii NCTC 13420 (A. baumannii NCTC 13420) | MBC K. pneumoniae ATCC 700603 [1] [µM] | MBC E. coli ATCC 25922 (E. coli ATCC 25922) [µM] | fold enhancement of activity over auranofin, E. cloacae (E. cloacae NCTC 13405; vs auranofin) | MIC S. aureus (S. aureus JE2 (USA300)) | fold enhancement of activity over auranofin, E. faecium (E. faecium ATCC 700221; vs auranofin)
[Cl][Au].c1ccc(P(c2ccccc2)c2ccccc2)cc1 [Compound 27, (Triphenylphosphine)gold Chloride] | >518 | >518 | 1 µM and 2 µM | 4 | 4 µM | 4 | 518 | >3.94 | >518 µM | >518 | – | – | – | – | – | – | – | –
CP(C)C.[Cl][Au] [Compound 24, (Trimethylphosphine)gold Chloride] | 3 | 52 | 0.1 µM and 0.2 µM | 1.6 | 0.4 µM | 3 | 13 | 0.16 | 7 µM and 13 µM | 7 | 3 | 52 | 7 µM and 13 µM | 13 | 7 | – | – | –
CC[PH](CC)(CC)[Au][S]C1OC(CO)C(O)C(O)C1O [Compound 10, (1-Thio-β-D-galatopyranosato)(triethylphosphine) Gold(I)] | 63 | 251 | 0.02 µM | 0.1 | 0.1 µM and 0.2 µM | 0.5 | 31 | −0.73 | 251 µM | 16 | 63 | 251 | 31 µM | 251 | 16 | 3 | – | –
CCCC[PH](CCCC)(CCCC)[Au][Cl] [Compound 26, (Tri-n-butylphosphine)gold Chloride] | >589 | 74 | 2 µM | 4 | 5 µM | 5 | 147 | >3.99 | 147 µM | >589 | – | 74 | 74 µM and 147 µM | 147 | – | – | – | –
CC[PH](CC)(CC)[Au][O]C1OC(CO)C(OC2OC(CO)C(O)C(O)C2O)C(O)C1O [Compound 13, [β-D-Galactopyranosyl-(1→4)-β-D-glucopyranosato]-(triethylphosphine) Gold(I)] | 190 | 381 | – | 0.09 | 0.09 µM | 0.4 | 190 | – | 381 µM | 24 | 190 | 381 | 24 µM and 48 µM | 381 | 24 | – | – | –
CC[PH](CC)(CC)[Au][S]c1ccccc1N [Compound 16, (2-Aminobenzenethiolato)(triethylphosphine) Gold(I)] | – | 291 | 0.009 µM | 0.6 | 0.02 µM | 0.1 | 18 | 0.61 | 146 µM | 36 | – | 291 | 18 µM and 36 µM | 146 | 36 | – | in the nanomolar range | more than 7
